Series [1] is described as follows: Toxicity in Artemia salina (brine shrimp) […]. Format: organism-based. The conditions noted are these: in vivo.
For series [2], the system named is Fusarium oxysporum f. sp. vasinfectum. The experiment in a line: Antifungal activity against Fusarium oxysporum f. sp. vasinfectum at 28 degC after 48 hr microbroth dilution method. The class given is functional. In a few lines: (§1)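 Plant-pathogenic fungi isolated from infected plant organs. Fungi grown 18 h in PD medium at 28 ± 0.5 °C and 150 rpm, then diluted to about 1 × 10^6 CFU in PD medium. Compounds at 2 mg/mL DMSO stock, serially diluted in triplicate in PD medium in 96-well plates before the fungal suspension was added. DMSO served as negative control. After 48 h at 28 ± 0.5 °C, MIC taken as the lowest concentration with no visible growth.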

The next series relates to Alternaria solani. Description: Antifungal activity against Alternaria solani at 28 degC after 48 hr microbroth dilution method. Format: functional. In a few lines:
as §1

Another series deals with Botrytis cinerea. Description: Antifungal activity against Botryotinia fuckeliana at 28 degC after 48 hr microbroth dilution method. The class given is functional. In a few lines:
as §1

A further series has as its system Alternaria alternata. Description: Antifungal activity against Alternaria alternata at 28 degC after 48 hr microbroth dilution method. Format: functional. Put shortly:
as §1

Series [3] relates to Colletotrichum gloeosporioides. Description: Antifungal activity against Colletotrichum gloeosporioides at 28 degC after 48 hr microbroth dilution method. Format: functional. In a few lines:
as §1

The next series has as its system Fusarium solani. The experiment in a line: Antifungal activity against Fusarium solani at 28 degC after 48 hr microbroth dilution method. Format: functional. Put shortly: as §1
The subject of the next series is Fusarium graminearum. Description: Antifungal activity against Fusarium graminearum at 28 degC after 48 hr microbroth dilution method. Format: functional. Put shortly: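 Microbroth dilution in PD medium. Fungi were grown 18 h at 28 ± 0.5 °C and 150 rpm, then diluted to about 1 × 10^6 CFU. Compounds (2 mg/mL DMSO stock) were serially diluted in triplicate and fungal suspension added. Incubated 48 h at 28 ± 0.5 °C. MIC was the lowest concentration with no visible growth. Controls: DMSO, carbendazim, hymexazol.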

The subject of series [4] is Fusarium oxysporum f. sp. niveum. Description: Antifungal activity against Fusarium oxysporum f. sp. niveum at 28 degC after 48 hr microbroth dilution method. The class given is functional. In a few lines:
as §1

In a further series the test system is Mythimna separata. Description: Antifeedant activity against Mythimna separata (Oriental armyworm) larvae assessed as antifeedant index by area of the leaf consumed. The class given is functional. Set-up: concentration or dose not given beside the values. Put shortly: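 Positive control prepared at 10 mg/mL in acetone; leaves treated with acetone alone served as control. Ten treated leaves and 10 larvae per Petri dish lined with moistened filter paper. Held at 25 ± 2 °C, 12L:12D, 65−80% rh. Leaf area consumed recorded after 48 h. AFI = (C − T)/C × 100%, from control and treated areas consumed. Three repetitions.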

Molecules are shown by their SMILES. In brackets after ≈: the same amount, converted by molar mass.

Consider `C[C@@H]1NC(=O)[C@@H]2CCCN2C1=O`, for which, in [1], the LC50 was over 100 µg/mL.
`O=C1CNC(=O)[C@H](Cc2ccccc2)N1` had an LC50 in series [1] of over 100 µg/mL.
Same read-out and setting: the value for `C[C@@H]1NC(=O)[C@H]2CCCN2C1=O` was over 100 µg/mL.
The same measure, in the same setting: under `O=C1N[C@@H](CO)C(=O)N2CCC[C@@H]12` stands over 100 µg/mL; under `O=C1N[C@@H](CO)C(=O)N2C[C@H](O)C[C@@H]12`, over 100 µg/mL; under `CC(C)C[C@@H]1NC(=O)[C@@H]2CC(O)CN2C1=O` (stereo not given in full), over 100 µg/mL.
The same measure, in the same setting: the value for `O=C1N[C@@H](Cc2ccccc2)C(=O)N2C[C@H](O)C[C@H]12` was over 100 µg/mL; that for `C[C@@H]1NC(=O)CNC1=O` was over 100 µg/mL.
For the molecule `COc1ccc2c3c([nH]c2c1)[C@H](CC(C)(C)O)N1C(=O)[C@@H]2CCCN2C(=O)[C@@]1(O)[C@H]3O`, the MIC was 50 µg/mL (≈ 116 µM) in [2]; 25 µg/mL (≈ 58.2 µM) in the series on Alternaria solani; 25 µg/mL (≈ 58.2 µM) with Botrytis cinerea; 25 µg/mL (≈ 58.2 µM) with Alternaria alternata; 25 µg/mL (≈ 58.2 µM) in [3]; 50 µg/mL (≈ 116 µM) against Fusarium solani. For the same molecule, the MIC (against Fusarium graminearum; in [4]) was 25 µg/mL (≈ 58.2 µM) each time. For the same molecule, the LC50 in [1] was 73.2 µg/mL (≈ 170 µM).
With `COc1ccc2c3c([nH]c2c1)[C@H](CC(C)(C)O)N1C(=O)[C@@H]2CCCN2C(=O)[C@@]1(O)[C@H]3OC`, the MIC turned out to be 25 µg/mL (≈ 56.4 µM) in [2]; 6.25 µg/mL (≈ 14.1 µM) against Alternaria solani; 6.25 µg/mL (≈ 14.1 µM) in the series with Botrytis cinerea; 6.25 µg/mL (≈ 14.1 µM) in the series on Alternaria alternata; 6.25 µg/mL (≈ 14.1 µM) in series [3]; 25 µg/mL (≈ 56.4 µM) against Fusarium solani. Also, the minimal inhibitory concentration (MIC) turned out to be 6.25 µg/mL (≈ 14.1 µM) with Fusarium graminearum and 12.5 µg/mL (≈ 28.2 µM) in series [4]. This molecule also yielded an LC50 in [1] of 60.7 µg/mL (≈ 137 µM).
As for `COc1ccc2c(c1)N[C@@]1(C2=O)[C@H](C=C(C)C)N2C(=O)[C@@H]3CCCN3C(=O)[C@]2(O)[C@H]1O`, the AFI in the series on Mythimna separata worked out at 5%. In series [1], this molecule came in with an LC50 of over 100 µg/mL.
In series [1], `O=C1[C@@H]2C[C@@H](O)CN2C(=O)[C@@H]2CCCN12` came in with an LC50 of over 100 µg/mL.
Still for that read-out and setting: under `C[C@@H]1NC(=O)[C@@H]2C[C@@H](O)CN2C1=O` stands 66.1 µg/mL (≈ 359 µM); under `O=C1C[C@@H](O)[C@H](O)c2cccc(O)c21` (relative stereo), over 100 µg/mL; under `O=C1C[C@@H](O)[C@@H](O)c2cccc(O)c21` (relative stereo), over 100 µg/mL.
As to `C[C@@H]1N[C@H]2N(C1=O)c1ccccc1[C@@]2(O)C[C@@H]1C(=O)N[C@](C)(O)c2nc3ccccc3c(=O)n21` [3-HYDROXYFUMIQUINAZOLINE A], the MIC in series [2] was 50 µg/mL (≈ 108 µM); against Alternaria solani, 12.5 µg/mL (≈ 27.1 µM); against Botrytis cinerea, 12.5 µg/mL (≈ 27.1 µM); in the series with Alternaria alternata it was 12.5 µg/mL (≈ 27.1 µM); in series [3] it was 12.5 µg/mL (≈ 27.1 µM); against Fusarium solani it was 100 µg/mL (≈ 217 µM). Moreover, the figures for the MIC (in the series with Fusarium graminearum; in series [4]) were 12.5 µg/mL (≈ 27.1 µM) and 50 µg/mL (≈ 108 µM), respectively. The AFI in the series on Mythimna separata is given as 7.5%. This molecule displayed an LC50 in [1] of 80.8 µg/mL (≈ 175 µM).
`O=C1CCC(O)c2cccc(O)c21` (stereo not given) [4,8-DIHYDROXY-1-TETRALONE]: the MIC in series [2] was 50 µg/mL (≈ 281 µM); against Alternaria solani it was 12.5 µg/mL (≈ 70.2 µM); with Botrytis cinerea, 12.5 µg/mL (≈ 70.2 µM); against Alternaria alternata it was 12.5 µg/mL (≈ 70.2 µM); in [3], 12.5 µg/mL (≈ 70.2 µM); in the series with Fusarium solani, 50 µg/mL (≈ 281 µM). The MIC with Fusarium graminearum was found to be 12.5 µg/mL (≈ 70.2 µM); in series [4], 25 µg/mL (≈ 140 µM). For the same molecule, in series [1], the LC50 came to 52.7 µg/mL (≈ 296 µM).
Molecule `O=C1N[C@@H](Cc2c[nH]c3ccccc23)C(=O)N2CCC[C@@H]12` [BREVIANAMIDE F] registered an LC50 in [1] of 83.7 µg/mL (≈ 295 µM).
For the molecule `COC(=O)Nc1nc2ccccc2[nH]1` [CARBENDAZIM], the minimum inhibitory concentration (MIC) in series [2] came to 25 µg/mL (≈ 131 µM); against Alternaria solani, 12.5 µg/mL (≈ 65.4 µM); against Botrytis cinerea, 12.5 µg/mL (≈ 65.4 µM); against Alternaria alternata, 6.25 µg/mL (≈ 32.7 µM); in series [3] it was 6.25 µg/mL (≈ 32.7 µM); with Fusarium solani, 25 µg/mL (≈ 131 µM). In addition, the figures for the MIC (against Fusarium graminearum; in series [4]) were 6.25 µg/mL (≈ 32.7 µM) and 12.5 µg/mL (≈ 65.4 µM), respectively.
In series [1], `O=C1NCC(=O)N2CCC[C@@H]12` [CYCLO(PROLYLGLYCYL)] gave a 50% lethal concentration (LC50) of over 100 µg/mL.
Regarding `COc1ccc2c3c([nH]c2c1)[C@H](C=C(C)C)N1C(=O)[C@@H]2CCCN2C(=O)[C@@]1(O)[C@H]3OC` [CYCLOTRYPROSTATIN B], the MIC in [2] was found to be 25 µg/mL (≈ 58.8 µM); against Alternaria solani, 12.5 µg/mL (≈ 29.4 µM); in the series on Botrytis cinerea, 12.5 µg/mL (≈ 29.4 µM); in the series with Alternaria alternata, 12.5 µg/mL (≈ 29.4 µM); in [3], 12.5 µg/mL (≈ 29.4 µM); against Fusarium solani, 25 µg/mL (≈ 58.8 µM). In addition, the minimal inhibitory concentration (MIC) (against Fusarium graminearum; in series [4]) was 12.5 µg/mL (≈ 29.4 µM) each time. Besides, the LC50 in [1] was 37.9 µg/mL (≈ 89.1 µM).
For the molecule `C[C@@H]1CN(C)[C@@H]2Cc3c[nH]c4cccc(c34)[C@H]2[C@H]1O` [FUMIGACLAVINE B], the LC50 in series [1] is over 100 µg/mL.
Take `C[C@H]1NC(=O)[C@@H](Cc2c[nH]c3ccccc23)n2c1nc1ccccc1c2=O` [FUMIQUINAZOLINE G]: the MIC in [2] was 50 µg/mL (≈ 140 µM); in the series with Alternaria solani, 25 µg/mL (≈ 69.8 µM); against Botrytis cinerea, 12.5 µg/mL (≈ 34.9 µM); in the series on Alternaria alternata, 12.5 µg/mL (≈ 34.9 µM); in [3], 12.5 µg/mL (≈ 34.9 µM); in the series on Fusarium solani, 50 µg/mL (≈ 140 µM). The results for the MIC (in the series with Fusarium graminearum; in series [4]) were 12.5 µg/mL (≈ 34.9 µM) and 50 µg/mL (≈ 140 µM), respectively. The molecule also returned an LC50 in [1] of 78.8 µg/mL (≈ 220 µM).
Consider `Cc1cc(O)no1` [HYMEXAZOL], for which the MIC was 25 µg/mL (≈ 252 µM) in [2]; 12.5 µg/mL (≈ 126 µM) against Alternaria solani; 12.5 µg/mL (≈ 126 µM) in the series on Botrytis cinerea; 12.5 µg/mL (≈ 126 µM) against Alternaria alternata; 12.5 µg/mL (≈ 126 µM) in [3]; 50 µg/mL (≈ 505 µM) in the series on Fusarium solani. Also, the minimum inhibitory concentration (MIC) (in the series on Fusarium graminearum; in series [4]) was 12.5 µg/mL (≈ 126 µM) throughout.
For the molecule `CC/C=C/[C@H](O)[C@H](O)C1=C(C)C(=O)[C@]2(O1)C(=O)N[C@@](OC)(C(=O)c1ccccc1)[C@H]2O` [PSEUROTIN A1], the LC50 in [1] was over 100 µg/mL.
`CC/C=C\[C@H](O)[C@H](O)C1=C(C)C(=O)[C@]2(O1)C(=O)N[C@@](OC)(C(=O)c1ccccc1)[C@@H]2O` [PSEUROTIN A] yielded an LC50 in series [1] of over 100 µg/mL.
Same read-out and setting: under `COc1ccc2c(c1)NC(=O)[C@@]21C=C2C(=O)N3CCC[C@H]3C(=O)N2[C@H]1C=C(C)C` [SPIROTRYPROSTATIN B] stands over 100 µg/mL; under `CC(C)=CCc1cccc2c(C[C@@H]3NC(=O)[C@H](C)NC3=O)c[nH]c12` [TEREZINE D], over 100 µg/mL.
Regarding `CC(=O)O[C@@H]1C[C@H](O)[C@@]23CO[C@@H](O)[C@]1(C)[C@@H]2C[C@@H](O)[C@]1(C)[C@@H]3C(=O)[C@H](OC(C)=O)[C@@]2(C)[C@H](c3ccoc3)C[C@H]3O[C@]321` [TOOSENDANIN], in the series on Mythimna separata, the AFI was 97.5%. Moreover, in [1], the 50% lethal concentration (LC50) was under 1 µg/mL.
`COc1ccc2c(C[C@@H]3NC(=O)[C@@H]4CCCN4C3=O)c(CC=C(C)C)[nH]c2c1` [TRYPROSTATIN A]: the LC50 in [1] was 44.8 µg/mL (≈ 117 µM).
For `C[C@@H]1C(=O)N2c3ccccc3[C@@]3(O)C[C@H](n4cnc5ccccc5c4=O)C(=O)N1[C@H]23` [TRYPTOQUIVALINE O], the MIC was over 100 µg/mL in series [2]; 12.5 µg/mL (≈ 31.1 µM) in the series with Alternaria solani; 25 µg/mL (≈ 62.1 µM) in the series on Botrytis cinerea; 25 µg/mL (≈ 62.1 µM) against Alternaria alternata; 100 µg/mL (≈ 249 µM) in series [3]; over 100 µg/mL against Fusarium solani. Also, the MIC in the series on Fusarium graminearum is 50 µg/mL (≈ 124 µM); in series [4], over 100 µg/mL. Moreover, the LC50 in [1] came to 72.8 µg/mL (≈ 181 µM).
As to `O=c1cc[nH]c(=O)[nH]1` [URACIL], the LC50 in [1] was over 100 µg/mL.

The record behind these values is ChEMBL document CHEMBL3045178, “Metabolites from Aspergillus fumigatus, an endophytic fungus associated with Melia azedarach, and their antifungal, antifeedant, and toxic activities” (J Agric Food Chem, 2012).
